The record followed here is ChEMBL document CHEMBL3792316, “2-Phenylbenzofuran derivatives as butyrylcholinesterase inhibitors: Synthesis, biological activity and molecular modeling” (Bioorg Med Chem Lett, 2016).

Activity calls are given as the source filed them. No cut-off for these calls is given here.

In series [1] the target is Acetylcholinesterase (Electrophorus electricus) (UniProt O42275). The experiment in a line: Inhibition of electric eel AChE at 100 uM using acetylthiocholine iodide as substrate by Ellman's method. (DTNB colorimetry detects thiols as they appear.)
Series [2] can be described thus: Antioxidant activity assessed as ABTS free radical scavenging activity at 100 uM after 1 min by spectrophotometry.
Series [3] concerns the target Cholinesterase (Equus caballus) (UniProt P81908). The experiment in a line: Inhibition of equine BChE at 100 uM using S-butyrylthiocholine chloride as substrate by Ellman's method.
Series [4] has as its target T1, Cholinesterase (Equus caballus, UniProt P81908). The experiment in a line: Inhibition of equine BChE using S-butyrylthiocholine chloride as substrate by Ellman's method. In short, it runs like this:
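IC50 values are the mean ± SD of three independent experiments.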

A short description of series [5]: Antioxidant activity assessed as ABTS free radical scavenging activity after 1 min by spectrophotometry.
The target in series [6] is T1, Cholinesterase. As to the kind of experiment: Mixed-type inhibition of equine BChE using S-butyrylthiocholine chloride as substrate assessed as free enzyme by Lineweaver-Burk reciprocal plot method.
A short description of series [7]: Cytotoxicity against mouse NSC-34 cells assessed as cell viability after 48 hrs by MTS assay. It is filed as cell-based. The settings on record: nsc-34, 48 h. (Formazan colour is commonly taken as a measure of viable cells.)
Series [8] has as its target T1, Cholinesterase. As to the kind of experiment: Mixed-type inhibition of equine BChE using S-butyrylthiocholine chloride as substrate assessed as enzyme-substrate complex by Lineweaver-Burk reciprocal plot method.

T1 sequence (P81908 whole entry): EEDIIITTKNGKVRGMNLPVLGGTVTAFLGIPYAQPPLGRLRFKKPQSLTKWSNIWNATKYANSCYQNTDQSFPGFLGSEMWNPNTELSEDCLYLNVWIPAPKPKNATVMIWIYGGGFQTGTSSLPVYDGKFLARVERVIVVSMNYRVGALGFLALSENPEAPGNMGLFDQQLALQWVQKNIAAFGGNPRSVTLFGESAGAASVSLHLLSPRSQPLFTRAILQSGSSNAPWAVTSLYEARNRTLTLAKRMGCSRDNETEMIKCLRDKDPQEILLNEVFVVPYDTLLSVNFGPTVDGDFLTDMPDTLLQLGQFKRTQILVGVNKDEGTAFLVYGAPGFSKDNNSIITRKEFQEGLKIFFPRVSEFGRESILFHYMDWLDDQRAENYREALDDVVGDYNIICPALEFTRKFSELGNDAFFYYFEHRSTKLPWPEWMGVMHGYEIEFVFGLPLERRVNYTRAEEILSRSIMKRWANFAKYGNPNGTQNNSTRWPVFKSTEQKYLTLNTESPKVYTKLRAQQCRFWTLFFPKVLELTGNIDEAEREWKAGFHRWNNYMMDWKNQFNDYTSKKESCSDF
Sequence of Cholinesterase (Equus caballus) (P81908 whole entry): as above
Sequence of Acetylcholinesterase (Electrophorus electricus) (O42275 24-633 limits assumed): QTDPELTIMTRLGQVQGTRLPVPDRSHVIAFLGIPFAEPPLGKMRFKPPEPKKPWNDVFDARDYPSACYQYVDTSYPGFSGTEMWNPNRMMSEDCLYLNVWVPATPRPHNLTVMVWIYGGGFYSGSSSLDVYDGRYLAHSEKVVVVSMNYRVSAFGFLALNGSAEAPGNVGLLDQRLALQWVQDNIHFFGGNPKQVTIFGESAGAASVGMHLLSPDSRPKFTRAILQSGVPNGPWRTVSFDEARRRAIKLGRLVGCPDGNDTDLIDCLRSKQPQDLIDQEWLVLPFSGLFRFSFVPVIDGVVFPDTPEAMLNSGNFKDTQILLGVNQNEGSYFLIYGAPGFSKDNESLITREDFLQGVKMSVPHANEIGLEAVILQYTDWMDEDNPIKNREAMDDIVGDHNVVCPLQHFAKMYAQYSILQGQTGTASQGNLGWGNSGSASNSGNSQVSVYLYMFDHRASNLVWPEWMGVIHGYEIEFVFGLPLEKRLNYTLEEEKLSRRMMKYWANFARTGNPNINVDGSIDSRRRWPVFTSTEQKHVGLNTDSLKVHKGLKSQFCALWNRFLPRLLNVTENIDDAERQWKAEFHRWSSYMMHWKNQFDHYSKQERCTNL

By inhibition is commonly meant the share of the control response that was lost under treatment. A word on the IC50: it is the concentration that gives 50% inhibition. For the compound `Oc1ccc(-c2cc3ccccc3o2)cc1`, the inhibition entry in series [1] and in series [3] was “inactive” throughout. Moreover, in series [2], the INH is reported as 24%. In addition, on Cholinesterase [4], the IC50 is greater than 100 µM.

In series [3], `COc1ccc(-c2cc3cccc(Cl)c3o2)cc1` yielded an inhibition of 5%. The IC50 on Cholinesterase [4] was greater than 100 µM.

Take `Oc1ccc(-c2cc3cc(Cl)ccc3o2)cc1`: the INH in series [2] was found to be 15%. For the same compound, the inhibition in series [3] worked out at 15%. In addition, the IC50 against Cholinesterase [4] was greater than 100 µM.

On to `COc1ccc(-c2cc3ccccc3o2)cc1`, for which the inhibition result in series [1] and in series [3] was “inactive” in each case. For the same compound, on Cholinesterase [4], the IC50 was greater than 100 µM.

For `Brc1cccc2cc(-c3ccccc3)oc12`, the inhibition came out at 4% in series [1] and 12% in series [3]. The compound further had an IC50 against Cholinesterase [4] greater than 100 µM.

Turning to `c1ccc(-c2cc3ccccc3o2)cc1`, the inhibition result in series [1] was “inactive”. Moreover, in series [3], the inhibition stood at 6%. The IC50 against Cholinesterase [4] was greater than 100 µM.

Consider `Cc1c(C)c2c(c(C)c1O)CCC(C)(C(=O)O)O2` (stereo unspecified) [TROLOX], for which the IC50 in series [5] (ABTS free radical) amounted to 13 µM.

Regarding `Oc1ccc(-c2cc3cc(Br)ccc3o2)cc1`, the INH in series [2] stood at 15%. Moreover, the inhibition in series [3] worked out at 16.6%. On Cholinesterase [4], this compound had an IC50 greater than 100 µM.

The Ki is a dissociation constant, usually derived from enzyme kinetics or from competition with a known ligand. With `Oc1ccc(-c2cc3cccc(Cl)c3o2)cc1`, the Ki at Cholinesterase [6] is 5 µM; at Cholinesterase [8], 87.4 µM. Also, the Activity result in series [7] is on record as “Non-toxic”. In addition, the results for the IC50 (in series [5]; against Cholinesterase [4]) were 67.6 µM and 30.3 µM, respectively. Further, the INH in series [2] worked out at 62.4%. In series [3], this compound returned an inhibition of 77%.

Regarding `Cc1ccc2oc(-c3ccc(O)cc3)cc2c1`, the inhibition is 4.8% in series [1] and 19% in series [3]. In addition, the INH in series [2] worked out at 31%. In addition, the IC50 on Cholinesterase [4] is greater than 100 µM.

Regarding `Oc1ccc(-c2cc3cccc(Br)c3o2)cc1`, the IC50 came out at 93.6 µM in series [5] (ABTS free radical) and 82.5 µM against Cholinesterase [4]. The INH in series [2] turned out to be 53%. Besides, in series [3], the inhibition turned out to be 54%.

Regarding `Cc1cccc2cc(-c3ccc(O)cc3)oc12`, the IC50 in series [5] (ABTS free radical) was found to be 53.5 µM; at Cholinesterase [4], 77 µM. The INH in series [2] is listed as 72%. In addition, the inhibition in series [3] was found to be 58%.
